What was measured:
Homo sapiens = species on record: Homo sapiens; assay: Selectivity ratio of Ki for human orexin-1 receptor to Ki for human orexin-2 receptor
Outline: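 Radioligand binding: a high-affinity radioligand was bound to membranes from human cells overexpressing OX1R or OX2R, and inhibition of that binding was measured and expressed as Ki. The ratio is the OX1R Ki divided by the OX2R Ki.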

[1] = molecular target: T1, Orexin/Hypocretin receptor type 1 (Homo sapiens, UniProt O43613); assay: Displacement of [3H]SB-674042 from human orexin-1 receptor after 60 mins by scintillation counting analysis
T1 sequence (O43613 whole entry): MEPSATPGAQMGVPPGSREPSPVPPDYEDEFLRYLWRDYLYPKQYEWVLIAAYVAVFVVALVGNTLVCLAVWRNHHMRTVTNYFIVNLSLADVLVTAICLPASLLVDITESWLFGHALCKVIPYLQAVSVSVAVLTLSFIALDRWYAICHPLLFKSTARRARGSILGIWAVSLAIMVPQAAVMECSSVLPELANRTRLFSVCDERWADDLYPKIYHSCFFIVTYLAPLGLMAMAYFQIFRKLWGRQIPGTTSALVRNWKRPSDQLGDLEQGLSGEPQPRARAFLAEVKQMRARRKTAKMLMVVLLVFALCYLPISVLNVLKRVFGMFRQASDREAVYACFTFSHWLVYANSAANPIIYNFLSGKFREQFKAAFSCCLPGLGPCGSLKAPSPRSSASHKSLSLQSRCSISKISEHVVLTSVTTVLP
Outline: (§1)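 Radioligand binding on membranes from human cells overexpressing the orexin receptor. Inhibition of high-affinity radioligand binding measured and expressed as Ki.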

Orexin receptor type 2 [2] = molecular target: T2, Orexin receptor type 2 (Homo sapiens, UniProt O43614); assay: Displacement of [3H]SB-674042 from human orexin-2 receptor after 60 mins by scintillation counting analysis; outline: as §1
T2 sequence (O43614 whole entry): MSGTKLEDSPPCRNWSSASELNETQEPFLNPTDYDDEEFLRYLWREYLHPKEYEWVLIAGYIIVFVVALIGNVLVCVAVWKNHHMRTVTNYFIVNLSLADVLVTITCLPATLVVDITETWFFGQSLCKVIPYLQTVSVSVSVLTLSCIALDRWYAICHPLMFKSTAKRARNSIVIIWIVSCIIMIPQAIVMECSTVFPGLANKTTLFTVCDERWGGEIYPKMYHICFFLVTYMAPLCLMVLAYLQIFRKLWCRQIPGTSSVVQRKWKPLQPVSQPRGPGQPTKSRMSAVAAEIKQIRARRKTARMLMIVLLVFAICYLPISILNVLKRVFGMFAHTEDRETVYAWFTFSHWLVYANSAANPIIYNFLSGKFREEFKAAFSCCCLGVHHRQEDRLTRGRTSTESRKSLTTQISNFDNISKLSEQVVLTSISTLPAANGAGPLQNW

[3] = molecular target: L-type calcium channel, dihydropyridine binding site (Rattus norvegicus, UniProt P22002+P27732+Q02485); assay: Inhibition of rat L-type calcium channel dihydropyridine binding site at 10 uM relative to control
[4] = Lipophilicity, log P of the compound; format: physicochemical; settings: octanol/water
[5] = molecular target: L-type calcium channel, phenylalkylamine binding site (Rattus norvegicus, UniProt P22002+P27732+Q02485); assay: Inhibition of rat L-type calcium channel phenylalkylamine binding site at 10 uM relative to control
[6] = molecular target: T1, Orexin/Hypocretin receptor type 1; assay: Antagonist activity at human orexin-1 receptor assessed as inhibition of orexin-A-induced intracellular calcium mobilization after 30 mins by cell-based FLIPR assay; format: functional
Outline: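 Cell-based FLIPR functional assay in orexin receptor-expressing cells, with Ca2+ flux as the read-out of orexin-driven receptor activation.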

Mu-type opioid receptor = Mu-type opioid receptor (Homo sapiens, UniProt P35372); assay: Inhibition of human mu opioid receptor
[7] = Inhibition of guinea pig adenosine transporter; parameters: species or system Cavia porcellus
[8] = molecular target: L-type calcium channel, benzothiazepine binding site (Rattus norvegicus, UniProt P22002+P27732+Q02485); assay: Inhibition of rat L-type calcium channel benzothiazepine binding site at 10 uM relative to control
hERG (KCNH2) [9] = molecular target: T3, hERG (KCNH2) (Homo sapiens, UniProt Q12809); assay: Inhibition of human ERG at 0.1 uM relative to control
hERG (KCNH2) [10] = molecular target: T3, hERG (KCNH2); assay: Inhibition of human ERG at 10 nM relative to control
[11] = Inhibition of rabbit monoamine transporter; parameters: species or system Oryctolagus cuniculus
[12] = Fraction unbound in rat plasma by equilibrium dialysis method; format: ADME, cell-free
[13] = molecular target: 5-hydroxytryptamine receptor 1A (Homo sapiens, UniProt P08908); assay: Inhibition of human 5-HT1A receptor
Nucleic Acid = assay: Ratio of drug level in CSF to plasma in rat at 3 mg/kg, po after 1 hr; format: ADME, organism-based; parameters: dose 3 mg/kg, route oral
MDR1 (P-gp, ABCB1) = MDR1 (P-gp, ABCB1) (Homo sapiens, UniProt P08183); assay: Activity at human MDR1 expressed in pig LLC-PK cells assessed as efflux ratio of permeability from basolateral to apical side over apical to basolateral side; format: ADME, cell-based; settings: LLC-PK1
[14] = AUC in rat EEG model at 15 mg/kg, po; format: ADME, organism-based; parameters: dose 15 mg/kg, route oral; settings: in vivo
hERG (KCNH2) [15] = molecular target: T3, hERG (KCNH2); assay: Inhibition of human ERG at 1 uM relative to control
[16] = molecular target: 5-hydroxytryptamine receptor 2B (Homo sapiens, UniProt P41595); assay: Inhibition of human 5-HT2B receptor
MAO-A = MAO-A (Homo sapiens, UniProt P21397); assay: Inhibition of human MAO-A at 10 uM relative to control
D(3) dopamine receptor = D(3) dopamine receptor (Homo sapiens, UniProt P35462); assay: Inhibition of human dopamine D3 receptor
[17] = Cmax in rat EEG model at 15 mg/kg, po; format: ADME, organism-based; parameters: dose 15 mg/kg, route oral; settings: in vivo
Orexin receptor type 2 [18] = molecular target: T2, Orexin receptor type 2; assay: Antagonist activity at human orexin-2 receptor assessed as inhibition of orexin-A-induced intracellular calcium mobilization after 30 mins by cell-based FLIPR assay; format: functional
[19] = Fraction unbound in human plasma by equilibrium dialysis method; format: ADME, cell-free
[20] = molecular target: 5-hydroxytryptamine receptor 1B (Rattus norvegicus, UniProt P28564); assay: Inhibition of rat 5-HT1B receptor
MAO-B = MAO-B (Homo sapiens, UniProt P27338); assay: Inhibition of human MAO-B at 10 uM relative to control
[21] = molecular target: Voltage-gated inwardly rectifying potassium channel KCNH2 (Homo sapiens, UniProt Q12809); assay: Inhibition of human ERG
hERG (KCNH2) [22] = molecular target: T3, hERG (KCNH2); assay: Inhibition of human ERG at 10 uM relative to control
[23] = Bioavailability in rat at 10 mg/kg; format: ADME, organism-based; settings: in vivo
[24] = Clearance in rat at 10 mg/kg; format: ADME, organism-based; parameters: dose 10 mg/kg; settings: in vivo
[25] = Clearance in rat; format: ADME, organism-based; settings: in vivo
[26] = Half life in rat; format: ADME, organism-based; settings: in vivo
[27] = Oral bioavailability in rat; format: ADME, organism-based; settings: in vivo
[28] = Ratio of drug level in brain to plasma in rat at 3 mg/kg, po after 1 hr; format: ADME, organism-based; parameters: dose 3 mg/kg, route oral; settings: read-out: BPR

T3 sequence (Q12809 whole entry): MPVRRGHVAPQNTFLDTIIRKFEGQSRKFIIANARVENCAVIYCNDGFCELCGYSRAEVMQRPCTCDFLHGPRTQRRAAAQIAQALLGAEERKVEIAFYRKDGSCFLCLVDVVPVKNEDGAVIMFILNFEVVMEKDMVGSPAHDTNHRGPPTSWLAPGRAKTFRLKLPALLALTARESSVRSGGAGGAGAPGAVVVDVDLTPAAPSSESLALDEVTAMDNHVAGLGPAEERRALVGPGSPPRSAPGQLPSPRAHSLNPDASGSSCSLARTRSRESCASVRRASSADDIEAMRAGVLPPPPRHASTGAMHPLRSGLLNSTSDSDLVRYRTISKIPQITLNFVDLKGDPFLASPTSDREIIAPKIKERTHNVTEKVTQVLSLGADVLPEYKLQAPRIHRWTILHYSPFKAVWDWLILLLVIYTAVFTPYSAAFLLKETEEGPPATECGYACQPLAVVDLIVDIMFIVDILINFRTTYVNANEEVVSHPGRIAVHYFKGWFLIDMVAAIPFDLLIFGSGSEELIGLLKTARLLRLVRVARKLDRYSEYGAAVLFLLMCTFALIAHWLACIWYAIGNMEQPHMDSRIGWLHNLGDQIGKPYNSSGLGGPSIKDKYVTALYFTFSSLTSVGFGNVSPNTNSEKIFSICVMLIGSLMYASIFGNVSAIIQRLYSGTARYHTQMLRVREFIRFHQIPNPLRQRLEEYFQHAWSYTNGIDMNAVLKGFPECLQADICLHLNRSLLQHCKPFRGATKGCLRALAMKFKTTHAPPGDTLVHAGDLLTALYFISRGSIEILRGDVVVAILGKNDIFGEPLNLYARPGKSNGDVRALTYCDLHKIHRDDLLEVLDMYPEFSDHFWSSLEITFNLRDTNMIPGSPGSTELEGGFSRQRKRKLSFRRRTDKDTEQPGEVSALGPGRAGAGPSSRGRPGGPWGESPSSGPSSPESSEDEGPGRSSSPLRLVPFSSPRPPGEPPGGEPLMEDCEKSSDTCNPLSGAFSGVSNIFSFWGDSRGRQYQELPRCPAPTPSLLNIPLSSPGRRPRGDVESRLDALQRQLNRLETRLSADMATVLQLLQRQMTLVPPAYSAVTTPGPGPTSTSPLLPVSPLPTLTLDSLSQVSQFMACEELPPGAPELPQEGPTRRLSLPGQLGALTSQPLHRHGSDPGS
Sequence of 5-hydroxytryptamine receptor 2B (P41595 whole entry): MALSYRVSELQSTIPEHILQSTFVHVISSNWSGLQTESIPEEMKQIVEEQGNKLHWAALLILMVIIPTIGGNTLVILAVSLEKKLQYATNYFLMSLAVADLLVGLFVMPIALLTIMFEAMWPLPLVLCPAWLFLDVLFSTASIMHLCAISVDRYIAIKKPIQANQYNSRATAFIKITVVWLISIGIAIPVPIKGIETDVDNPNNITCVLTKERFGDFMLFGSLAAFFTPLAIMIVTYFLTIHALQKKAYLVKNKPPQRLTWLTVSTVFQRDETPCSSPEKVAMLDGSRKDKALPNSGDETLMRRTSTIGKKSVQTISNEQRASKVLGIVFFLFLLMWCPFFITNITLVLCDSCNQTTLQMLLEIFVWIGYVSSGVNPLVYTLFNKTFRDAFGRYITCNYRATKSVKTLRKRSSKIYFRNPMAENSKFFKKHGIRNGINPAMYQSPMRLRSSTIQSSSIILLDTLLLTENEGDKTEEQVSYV
Sequence of Mu-type opioid receptor (P35372 whole entry): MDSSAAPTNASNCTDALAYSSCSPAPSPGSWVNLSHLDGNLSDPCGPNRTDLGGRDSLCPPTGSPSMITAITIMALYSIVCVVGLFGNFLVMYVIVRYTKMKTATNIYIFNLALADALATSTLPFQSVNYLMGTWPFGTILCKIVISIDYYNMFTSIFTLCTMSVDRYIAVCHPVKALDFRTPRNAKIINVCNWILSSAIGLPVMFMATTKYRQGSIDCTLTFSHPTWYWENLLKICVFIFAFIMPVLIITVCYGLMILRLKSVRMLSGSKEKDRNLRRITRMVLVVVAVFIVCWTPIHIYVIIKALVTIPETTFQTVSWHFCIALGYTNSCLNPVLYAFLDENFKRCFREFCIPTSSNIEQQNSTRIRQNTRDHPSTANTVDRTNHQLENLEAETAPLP
Sequence of D(3) dopamine receptor (P35462 whole entry): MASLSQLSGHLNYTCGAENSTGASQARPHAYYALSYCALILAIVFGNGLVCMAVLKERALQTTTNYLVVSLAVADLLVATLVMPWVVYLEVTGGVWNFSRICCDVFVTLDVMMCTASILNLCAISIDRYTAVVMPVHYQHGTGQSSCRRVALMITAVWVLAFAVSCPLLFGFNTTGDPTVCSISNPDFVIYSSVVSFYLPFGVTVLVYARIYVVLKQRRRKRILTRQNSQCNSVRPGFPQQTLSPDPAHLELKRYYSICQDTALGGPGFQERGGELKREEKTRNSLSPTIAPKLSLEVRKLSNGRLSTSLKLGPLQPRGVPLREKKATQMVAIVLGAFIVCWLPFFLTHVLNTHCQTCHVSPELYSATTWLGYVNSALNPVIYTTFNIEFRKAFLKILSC
Sequence of 5-hydroxytryptamine receptor 1A (P08908 whole entry): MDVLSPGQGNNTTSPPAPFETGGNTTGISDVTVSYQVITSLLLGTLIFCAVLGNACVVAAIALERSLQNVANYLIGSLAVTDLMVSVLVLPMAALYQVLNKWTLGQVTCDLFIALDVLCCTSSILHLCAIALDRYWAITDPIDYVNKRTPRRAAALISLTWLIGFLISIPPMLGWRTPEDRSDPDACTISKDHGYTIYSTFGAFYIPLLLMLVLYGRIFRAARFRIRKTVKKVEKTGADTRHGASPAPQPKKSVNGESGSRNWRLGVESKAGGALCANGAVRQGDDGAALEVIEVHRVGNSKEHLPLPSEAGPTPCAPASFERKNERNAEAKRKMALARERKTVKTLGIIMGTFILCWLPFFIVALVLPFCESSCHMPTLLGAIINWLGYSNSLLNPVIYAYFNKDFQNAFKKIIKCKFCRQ
Sequence of 5-hydroxytryptamine receptor 1B (P28564 whole entry): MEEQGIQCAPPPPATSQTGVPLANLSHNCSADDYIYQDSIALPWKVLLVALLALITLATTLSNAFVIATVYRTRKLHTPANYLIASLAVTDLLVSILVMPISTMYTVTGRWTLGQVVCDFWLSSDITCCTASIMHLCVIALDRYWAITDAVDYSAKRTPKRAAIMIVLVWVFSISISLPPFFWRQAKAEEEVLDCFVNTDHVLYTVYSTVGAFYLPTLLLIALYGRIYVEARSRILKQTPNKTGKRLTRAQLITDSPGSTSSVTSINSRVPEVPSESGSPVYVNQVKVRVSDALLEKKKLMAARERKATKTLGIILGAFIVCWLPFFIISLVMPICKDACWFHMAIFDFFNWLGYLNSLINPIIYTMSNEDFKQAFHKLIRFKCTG
Sequence of MAO-A (P21397 whole entry): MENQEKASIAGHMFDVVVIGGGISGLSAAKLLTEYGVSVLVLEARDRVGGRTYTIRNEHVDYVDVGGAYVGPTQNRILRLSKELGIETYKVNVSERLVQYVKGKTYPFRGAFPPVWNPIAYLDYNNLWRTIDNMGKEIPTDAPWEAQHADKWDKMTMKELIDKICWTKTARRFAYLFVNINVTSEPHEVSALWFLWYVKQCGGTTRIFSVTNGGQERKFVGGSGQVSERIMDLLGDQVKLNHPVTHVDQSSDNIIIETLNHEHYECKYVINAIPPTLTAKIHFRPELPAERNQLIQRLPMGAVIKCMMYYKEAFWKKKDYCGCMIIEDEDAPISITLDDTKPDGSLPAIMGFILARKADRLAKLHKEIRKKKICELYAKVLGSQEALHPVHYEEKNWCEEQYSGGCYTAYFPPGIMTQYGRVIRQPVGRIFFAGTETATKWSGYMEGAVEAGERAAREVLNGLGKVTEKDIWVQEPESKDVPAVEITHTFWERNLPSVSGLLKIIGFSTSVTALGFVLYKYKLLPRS
Sequence of Voltage-gated inwardly rectifying potassium channel KCNH2 (Q12809 whole entry): as the sequence (Q12809 whole entry) above

Molecule `Cc1cc(C)cc(-c2cnc(-c3cccnc3)c(C(=O)NCc3ccc(C(F)(F)F)c(F)c3)c2)c1` has a Ratio Ki (Homo sapiens) of 58, a Ki [1] of 236 nM and a Ki (Orexin receptor type 2 [2]) of 4.1 nM.
`COc1ccc(CNC(=O)c2cc(-c3cc(F)cc(Cl)c3)cnc2-c2cccnc2)cc1OC` showed a Ratio Ki (Homo sapiens) of 1810, a Ki [1] of 1090 nM and a Ki (Orexin receptor type 2 [2]) of 0.6 nM.
`COc1ccc(CNC(=O)c2cc(-c3cc(F)cc(F)c3)cnc2-c2cccnc2)cc1OC` showed a Ratio Ki (Homo sapiens) of 620, a Ki [1] of 5150 nM and a Ki (Orexin receptor type 2 [2]) of 8.3 nM.
Work on `COc1ccc(CNC(=O)c2cc(-c3cc(C)cc(F)c3)cnc2-c2cccnc2)cc1OC` yielded a Ratio Ki (Homo sapiens) of 1340, a Ki [1] of 1070 nM and a Ki (Orexin receptor type 2 [2]) of 0.8 nM.
`COc1ccc(CNC(=O)c2cc(-c3cc(C)cc(C)c3)cnc2-c2cccnc2)cc1` showed a Ratio Ki (Homo sapiens) of 135, a Ki [1] of 2980 nM and a Ki (Orexin receptor type 2 [2]) of 22 nM.
In the case of `Cc1cc(C)cc(-c2cnc(-c3cccnc3)c(C(=O)NCc3ccc4c(c3)OCO4)c2)c1`, the Ratio Ki (Homo sapiens) is reported as 208, the Ki [1] is reported as 3550 nM and the Ki (Orexin receptor type 2 [2]) is reported as 17 nM.
`COc1cccc(CNC(=O)c2cc(-c3cc(C)cc(C)c3)cnc2-c2cccnc2)c1` showed a Ratio Ki (Homo sapiens) of 83, a Ki [1] of 3350 nM and a Ki (Orexin receptor type 2 [2]) of 40.5 nM.
`Cc1cc(C)cc(-c2cnc(-c3cccnc3)c(C(=O)NCc3ccc(N(C)C)cc3)c2)c1` showed a Ratio Ki (Homo sapiens) of 174, a Ki [1] of 833 nM and a Ki (Orexin receptor type 2 [2]) of 4.8 nM.
`COc1ccc(CNC(=O)c2cc(-c3cccc(Cl)c3)cnc2-c2cccnc2)cc1OC` showed a Ratio Ki (Homo sapiens) of 574, a Ki [1] of 747 nM and a Ki (Orexin receptor type 2 [2]) of 1.3 nM.
With `Cc1cc(C)cc(-c2cnc(-c3cccnc3)c(C(=O)NCc3ccc(F)c(C)c3)c2)c1` the Ratio Ki (Homo sapiens) was 61, the Ki [1] was 1100 nM and the Ki (Orexin receptor type 2 [2]) was 18 nM.
`Cc1cc(C)cc(-c2cnc(-c3cccnc3)c(C(=O)N(C)Cc3ccc4nccnc4c3)c2)c1` gave a Ratio Ki (Homo sapiens) of 92, a Ki [1] of 7250 nM and a Ki (Orexin receptor type 2 [2]) of 78.5 nM.
`Cc1cc(C)cc(-c2cnc(-c3cccnc3)c(C(=O)N(C)Cc3ccc4c(c3)OCO4)c2)c1` gave a Ratio Ki (Homo sapiens) of 3.3, a Ki [1] of 1900 nM and a Ki (Orexin receptor type 2 [2]) of 580 nM.
For `COc1ccc(CNC(=O)c2cc(-c3cc(C(F)(F)F)cc(C(F)(F)F)c3)cnc2-c2cccnc2)cc1OC`, the Ratio Ki (Homo sapiens) was 537, the Ki [1] was 65000 nM and the Ki (Orexin receptor type 2 [2]) was 121 nM.
`COc1ccc(CNC(=O)c2cc(-c3cc(Cl)cc(Cl)c3)cnc2-c2cccnc2)cc1OC` showed an inhibition at 10 µM [3] of 24%, a logP [4] of 3.6 and an inhibition at 10 µM [5] of 4%. For the same molecule, the IC50 [6] was 292 nM, the IC50 (Mu-type opioid receptor) was 5020 nM and the Ki (Mu-type opioid receptor) was 2040 nM. For the same molecule, the IC50 [7] was 2530 nM, the Ki [7] was 866 nM and the inhibition at 10 µM [8] was 1%. It also gave an inhibition at 0.1 µM (hERG (KCNH2) [9]) of 12%, an inhibition at 0.01 µM (hERG (KCNH2) [10]) of 3% and an IC50 [11] of 8210 nM. For the same molecule, the Ki [11] was 6820 nM, the fraction unbound [12] was 0.047 and the IC50 [13] was 2300 nM. For the same molecule, the Ki [13] was 1310 nM, the Ratio (Nucleic Acid) was 0.2% and the efflux ratio (MDR1 (P-gp, ABCB1)) was 6.4. It also gave an AUC [14] of 9 µM·h, a Ki [1] of 94.5 nM and an inhibition at 1 µM (hERG (KCNH2) [15]) of 17%. For the same molecule, the IC50 [16] was 1040 nM, the Ki [16] was 662 nM and the inhibition at 10 µM (MAO-A) was 41%. For the same molecule, the IC50 (D(3) dopamine receptor) was 9540 nM, the Ki (D(3) dopamine receptor) was 3240 nM and the Cmax [17] was 2300 nM. The IC50 (Orexin receptor type 2 [18]) was 12 nM, the fraction unbound [19] was 0.032 and the IC50 [20] was 2400 nM. It also gave a Ki [20] of 2280 nM, a Ki (Orexin receptor type 2 [2]) of 0.07 nM and an inhibition at 10 µM (MAO-B) of 31%. For the same molecule, the IC50 [21] was 6950 nM and the inhibition at 10 µM (hERG (KCNH2) [22]) was 58%.
With `COc1ccc(CNC(=O)c2cc(-c3cc(C)cc(C)c3)cnc2-c2cccnc2)cc1OC` the Ratio Ki (Homo sapiens) was 660, the bioavailability [23] was 12% and the Ki [1] was 462 nM. The Ki (Orexin receptor type 2 [2]) was 0.7 nM and the clearance [24] was 66 mL/min/kg.
`COc1ccc(CNC(=O)c2cc(-c3cc(Cl)cc(Cl)c3)cnc2-c2cccnc2)cc1OC.Cl` showed a clearance [25] of 39 mL/min/kg, a half-life [26] of 54 min and a bioavailability [27] of 55%. It also gave a Kp at 1 h [28] of 0.19.
In the case of `Cc1cc(C)cc(-c2cnc(-c3cccnc3)c(C(=O)NCc3ccc4c(c3)CCN4C)c2)c1`, the Ratio Ki (Homo sapiens) is reported as 91, the Ki [1] is reported as 273 nM and the Ki (Orexin receptor type 2 [2]) is reported as 3 nM.

Source: ChEMBL document CHEMBL3098111, “Discovery of 2,5-diarylnicotinamides as selective orexin-2 receptor antagonists (2-SORAs)” (Bioorg Med Chem Lett, 2013)
